Source: ChEMBL document CHEMBL4732101, “Novel quinolone-based potent and selective HDAC6 inhibitors: Synthesis, molecular modeling studies and biological investigation” (Eur J Med Chem, 2021)
Active and inactive are the calls of the source. The calls are words filed in the database; no cut-off is given here.

Legend:
[1] = Mutagenicity in Salmonella typhimurium TA100 at 5 to 230 uM measured after 90 mins in presence of rat liver S9 fraction by Ames test; type: toxicity, subcellular; details: salmonella enterica subsp. enterica serovar typhimurium, s9, 1.5 h, dose 5-230 µM
[2] = Stability of compound in pH 3 buffer assessed as parent compound remaining at 250 uM measured after 24 hrs by HPLC/UV/DAD method; type: physicochemical; details: read-out: Stabilty
Method in brief: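 10 mM DMSO stock diluted to 250 µM (2.5% DMSO) in 50 mM acetic acid, pH 3.0, and shaken 24 h at 25 °C. For solubility, samples filtered, diluted 1:2, quantified by HPLC-UV at 254 nm against a standard. For stability, percent remaining taken as the 24 h peak area over the T0 peak area. Triplicate analyses averaged.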

[3] = Mutagenicity in Salmonella typhimurium TA98 at 5 to 230 uM measured after 90 mins in presence of rat liver S9 fraction by Ames test; type: toxicity, subcellular; details: salmonella enterica subsp. enterica serovar typhimurium, s9, 1.5 h, dose 5-230 µM
[4] = biological target: T1, Protein deacetylase HDAC6 (Homo sapiens) (UniProt Q9UBN7); test: Inhibition of HDAC6 in human HCT-116 cells assessed as increase in Hsp90(AcLys294) acetylation at 10 uM measured after 12 to 24 hrs by Western blot analysis; type: cell-based; details: time 12-24 hrs
T1 sequence (whole entry): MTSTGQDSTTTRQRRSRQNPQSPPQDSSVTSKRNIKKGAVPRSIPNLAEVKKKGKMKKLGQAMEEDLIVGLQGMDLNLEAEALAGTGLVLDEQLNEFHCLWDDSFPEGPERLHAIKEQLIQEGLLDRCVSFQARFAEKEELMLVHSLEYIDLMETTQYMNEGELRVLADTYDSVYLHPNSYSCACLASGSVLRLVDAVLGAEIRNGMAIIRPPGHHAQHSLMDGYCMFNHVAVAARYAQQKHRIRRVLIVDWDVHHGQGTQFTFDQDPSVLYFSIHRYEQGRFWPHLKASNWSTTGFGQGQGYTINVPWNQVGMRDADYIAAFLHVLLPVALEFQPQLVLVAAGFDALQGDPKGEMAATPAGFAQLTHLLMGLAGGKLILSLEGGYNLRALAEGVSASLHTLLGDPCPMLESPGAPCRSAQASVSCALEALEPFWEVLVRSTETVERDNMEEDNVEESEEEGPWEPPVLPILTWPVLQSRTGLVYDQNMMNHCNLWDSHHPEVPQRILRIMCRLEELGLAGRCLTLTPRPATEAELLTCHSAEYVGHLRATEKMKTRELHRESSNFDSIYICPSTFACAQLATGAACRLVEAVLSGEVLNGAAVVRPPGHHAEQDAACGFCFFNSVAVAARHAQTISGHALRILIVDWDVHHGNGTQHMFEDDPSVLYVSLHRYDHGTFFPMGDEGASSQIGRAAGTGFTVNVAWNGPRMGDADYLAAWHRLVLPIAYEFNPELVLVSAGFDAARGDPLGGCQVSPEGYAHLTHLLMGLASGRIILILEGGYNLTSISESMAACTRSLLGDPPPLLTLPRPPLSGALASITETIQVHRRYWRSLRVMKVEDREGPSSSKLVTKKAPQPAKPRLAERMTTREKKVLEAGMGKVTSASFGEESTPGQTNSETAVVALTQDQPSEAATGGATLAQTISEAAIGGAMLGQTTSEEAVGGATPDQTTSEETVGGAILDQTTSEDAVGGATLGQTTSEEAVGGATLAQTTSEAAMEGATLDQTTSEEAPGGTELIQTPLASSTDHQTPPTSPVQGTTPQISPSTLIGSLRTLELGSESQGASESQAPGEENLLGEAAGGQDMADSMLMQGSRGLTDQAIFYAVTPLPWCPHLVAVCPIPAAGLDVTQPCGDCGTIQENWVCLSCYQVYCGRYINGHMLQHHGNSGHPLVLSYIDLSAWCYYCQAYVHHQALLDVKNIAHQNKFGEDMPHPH
Method in brief: (§1)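 HCT-116 or U937 cells treated at 10 µM for 12 and 24 h. […] Western blot used 40 µg total protein or 5 µg acid-extracted histone. Blots probed for cleaved PARP, acetylated tubulin, H3K9/14ac and Hsp90(AcLys294), normalized to GAPDH or H4. Compared with control cells by one-way ANOVA and Dunnett's test.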

U-937 [5] = test: Induction of apoptosis in human U-937 cells assessed as increase in PARP cleavage at 10 uM measured after 24 hrs by Western blot analysis; type: functional, cell-based; method in brief: as §1
[6] = Inhibition of HDAC1/2/3/8 in human HCT-116 cells assessed as increase in H3K9/14 acetylation at 10 uM measured after 12 to 24 hrs by Western blot analysis relative to control; type: cell-based; details: hct-116, 10 µM, time 12-24 hrs; method in brief: as §1
U-937 [7] = test: Cytotoxicity against human U-937 cells assessed as reduction in cell viability measured after 48 hrs by MTT assay; type: functional, cell-based; details: U-937, 48 h
Method in brief: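 U937 cells grown in RPMI-1640 with 10% FBS, 2 mM L-glutamine and penicillin-streptomycin. 2.5×10^4 cells/well treated in triplicate at 50, 25, 10, 5 and 1 µM for 12, 24 or 48 h. MTT 0.5 mg/ml added for 3 h, plate centrifuged 5 min at 1200 rpm, crystals dissolved in isopropanol, A570 read. IC50 derived from the concentration series.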

Histone deacetylase 8 = biological target: T2, Histone deacetylase 8 (Homo sapiens, UniProt Q9BY41); test: Inhibition of recombinant human HDAC8 using Fluor-de-Lys as substrate measured after 1 hr by fluorescence assay
T2 sequence (Q9BY41 whole entry): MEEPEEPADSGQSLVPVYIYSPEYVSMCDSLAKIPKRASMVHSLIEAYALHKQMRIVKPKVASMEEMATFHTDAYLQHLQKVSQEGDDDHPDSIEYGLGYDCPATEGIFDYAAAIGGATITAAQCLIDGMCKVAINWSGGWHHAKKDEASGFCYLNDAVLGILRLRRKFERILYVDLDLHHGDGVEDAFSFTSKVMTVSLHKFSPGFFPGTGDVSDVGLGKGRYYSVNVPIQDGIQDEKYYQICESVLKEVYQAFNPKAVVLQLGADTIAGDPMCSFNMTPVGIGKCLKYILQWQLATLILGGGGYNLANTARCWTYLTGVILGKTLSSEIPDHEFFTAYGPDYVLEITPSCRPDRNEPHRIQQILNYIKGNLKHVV

[8] = biological target: T1, Protein deacetylase HDAC6 (Homo sapiens); test: Inhibition of HDAC6 in human HCT-116 cells assessed as increase in alpha-tubulin acetylation at 10 uM measured after 12 to 24 hrs by Western blot analysis relative to control; type: cell-based; details: time 12-24 hrs; method in brief: as §1
[9] = biological target: T1, Protein deacetylase HDAC6 (Homo sapiens); test: Inhibition of HDAC6 in human U-937 cells assessed as increase in alpha-tubulin acetylation at 10 uM measured after 12 to 24 hrs by Western blot analysis relative to control; type: cell-based; details: time 12-24 hrs; method in brief: as §1

For CCN(CC)Cc1ccc(Cn2c(=O)c(OCc3ccc(C(=O)NO)cc3)c(-c3cccnc3)c3ccccc32)cc1, the Activity [1] was “Non-Toxic”, the remaining at 24 h, 250 µM [2] was over 95% and the Activity [3] was “Non-Toxic”. The inhibition [4] was “Active”, the Activity (U-937 [5]) was “Active” and the “fold change (FC)” value [6] was over 6. It also gave an IC50 (U-937 [7]) of 45.5 µM, an IC50 (Histone deacetylase 8) of 0.49 µM and a Kapp (Histone deacetylase 8; human, 1 h) of 0.4 µM. The fold change (FC) [8] was over 9 and the fold change (FC) [9] was over 9.
